Results from ChEMBL document CHEMBL3400013, “Synthesis and biological activity evaluation of hydrazone derivatives based on a Tröger's base skeleton” (Bioorg Med Chem, 2015).
Active and inactive are the calls of the source. The calls are words filed in the database; no cut-off is given here.

system: MRC5; experiment: Cytostatic activity against human MRC5 cells after 72 hrs by MTT assay; type: ADME, cell-based; conditions: MRC5, 72 h
Summary of the method: (§1)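 Cells were seeded at 25,000–30,000 per well and pre-incubated for 24 h at 37°C in 5% CO2. Four-fold compound dilutions were added in duplicate and incubated for 72 h. MTT was added for 1–4 h, and formazan was dissolved in 10% aq SDS (pH 5.5) overnight at 37°C. OD was read at 540 nm. IC50 came from dose-response curves, mean ± SD of eight independent experiments.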

| SMILES | IC50 [µM] |
| --- | --- |
| COc1cccnc1/C=N/NC(=O)c1ccc2c3c(ccc2c1)N1Cc2c(ccc4cc(C(=O)N/N=C/c5ncccc5OC)ccc24)N(C3)C1 | > 100 |

system: Candida tropicalis; experiment: Antifungal activity against Candida tropicalis up to 200 uM after 24 to 48 hrs by broth microdilution method; type: functional, organism-based; conditions: not given

| SMILES | Activity |
| --- | --- |
| COc1cccnc1/C=N/NC(=O)c1ccc2c3c(ccc2c1)N1Cc2c(ccc4cc(C(=O)N/N=C/c5ncccc5OC)ccc24)N(C3)C1 | inactive |

system: not listed separately; experiment: Metal chelating activity of the compound assessed as formation of Mg2+ complex by UV-vis spectrometry; type: physicochemical; conditions: not given

| SMILES | Activity |
| --- | --- |
| COc1cccnc1/C=N/NC(=O)c1ccc2c3c(ccc2c1)N1Cc2c(ccc4cc(C(=O)N/N=C/c5ncccc5OC)ccc24)N(C3)C1 | Not Active |

system: Pichia kudriavzevii; experiment: Antifungal activity against Candida crusei up to 200 uM after 24 to 48 hrs by broth microdilution method; type: functional, organism-based; conditions: not given

| SMILES | Activity |
| --- | --- |
| COc1cccnc1/C=N/NC(=O)c1ccc2c3c(ccc2c1)N1Cc2c(ccc4cc(C(=O)N/N=C/c5ncccc5OC)ccc24)N(C3)C1 | inactive |

system: not listed separately; experiment: Cytostatic activity against human p53-/- HCT116 cells after 72 hrs by MTT assay; type: functional, cell-based; conditions: HCT-116, 72 h; summary of the method: as §1

| SMILES | IC50 [µM] |
| --- | --- |
| COc1cccnc1/C=N/NC(=O)c1ccc2c3c(ccc2c1)N1Cc2c(ccc4cc(C(=O)N/N=C/c5ncccc5OC)ccc24)N(C3)C1 | > 100 |

system: Pseudomonas aeruginosa; experiment: Antimicrobial activity against Pseudomonas aeruginosa CCM 395 up to 200 uM after 24 to 48 hrs by broth microdilution method; type: functional, organism-based; conditions: not given

| SMILES | Activity |
| --- | --- |
| COc1cccnc1/C=N/NC(=O)c1ccc2c3c(ccc2c1)N1Cc2c(ccc4cc(C(=O)N/N=C/c5ncccc5OC)ccc24)N(C3)C1 | inactive |

system: Staphylococcus aureus; experiment: Antimicrobial activity against Staphylococcus aureus CCM 3953 up to 200 uM after 24 to 48 hrs by broth microdilution method; type: functional, organism-based; conditions: not given

| SMILES | Activity |
| --- | --- |
| COc1cccnc1/C=N/NC(=O)c1ccc2c3c(ccc2c1)N1Cc2c(ccc4cc(C(=O)N/N=C/c5ncccc5OC)ccc24)N(C3)C1 | inactive |

system: Staphylococcus haemolyticus; experiment: Antimicrobial activity against methicillin-resistant Staphylococcus haemolyticus A1/16568 up to 200 uM after 24 to 48 hrs by broth microdilution method; type: functional, organism-based; conditions: not given

| SMILES | Activity |
| --- | --- |
| COc1cccnc1/C=N/NC(=O)c1ccc2c3c(ccc2c1)N1Cc2c(ccc4cc(C(=O)N/N=C/c5ncccc5OC)ccc24)N(C3)C1 | inactive |

system: Nucleic Acid; experiment: Binding affinity to DNA (unknown origin) assessed as DNA intercalation by UV-visible spectrophotometry in presence of Ni2+; type: nucleic-acid assay; conditions: not given

| SMILES | Activity |
| --- | --- |
| COc1cccnc1/C=N/NC(=O)c1ccc2c3c(ccc2c1)N1Cc2c(ccc4cc(C(=O)N/N=C/c5ncccc5OC)ccc24)N(C3)C1 | Active |

system: BJ; experiment: Selectivity index, ratio of IC50 for human BJ cells to IC50 for human K562-TAX cells; type: functional; conditions: not given

| SMILES | Ratio IC50 |
| --- | --- |
| COc1cccnc1/C=N/NC(=O)c1ccc2c3c(ccc2c1)N1Cc2c(ccc4cc(C(=O)N/N=C/c5ncccc5OC)ccc24)N(C3)C1 | 34.1 |

system: BJ; experiment: Selectivity index, ratio of IC50 for human BJ cells to IC50 for human p53-/- HCT116 cells; type: functional; conditions: not given

| SMILES | Ratio IC50 |
| --- | --- |
| COc1cccnc1/C=N/NC(=O)c1ccc2c3c(ccc2c1)N1Cc2c(ccc4cc(C(=O)N/N=C/c5ncccc5OC)ccc24)N(C3)C1 | 1 |

system: not listed separately; experiment: Cytostatic activity against human K562-TAX cells after 72 hrs by MTT assay; type: functional, cell-based; conditions: not given; summary of the method: as §1

| SMILES | IC50 [µM] |
| --- | --- |
| COc1cccnc1/C=N/NC(=O)c1ccc2c3c(ccc2c1)N1Cc2c(ccc4cc(C(=O)N/N=C/c5ncccc5OC)ccc24)N(C3)C1 | 2.93 |

system: BJ; experiment: Selectivity index, ratio of IC50 for human BJ cells to IC50 for human CEM-DNR cells; type: functional; conditions: not given

| SMILES | Ratio IC50 |
| --- | --- |
| COc1cccnc1/C=N/NC(=O)c1ccc2c3c(ccc2c1)N1Cc2c(ccc4cc(C(=O)N/N=C/c5ncccc5OC)ccc24)N(C3)C1 | 14.9 |

system: Enterococcus faecalis; experiment: Antimicrobial activity against Enterococcus faecalis CCM 4224 up to 200 uM after 24 to 48 hrs by broth microdilution method; type: functional, organism-based; conditions: not given

| SMILES | Activity |
| --- | --- |
| COc1cccnc1/C=N/NC(=O)c1ccc2c3c(ccc2c1)N1Cc2c(ccc4cc(C(=O)N/N=C/c5ncccc5OC)ccc24)N(C3)C1 | inactive |

system: A549; experiment: Selectivity index, ratio of IC50 for human MRC5 cells to IC50 for human A549 cells; type: functional; conditions: not given

| SMILES | Ratio IC50 |
| --- | --- |
| COc1cccnc1/C=N/NC(=O)c1ccc2c3c(ccc2c1)N1Cc2c(ccc4cc(C(=O)N/N=C/c5ncccc5OC)ccc24)N(C3)C1 | 1 |

system: not listed separately; experiment: Metal chelating activity of the compound assessed as formation of Cu2+ complex by UV-vis spectrometry; type: physicochemical; conditions: not given

| SMILES | Activity |
| --- | --- |
| COc1cccnc1/C=N/NC(=O)c1ccc2c3c(ccc2c1)N1Cc2c(ccc4cc(C(=O)N/N=C/c5ncccc5OC)ccc24)N(C3)C1 | Active |

system: Nucleic Acid; experiment: Binding affinity to DNA (unknown origin) assessed as DNA intercalation by UV-visible spectrophotometry; type: nucleic-acid assay; conditions: not given

| SMILES | Activity |
| --- | --- |
| COc1cccnc1/C=N/NC(=O)c1ccc2c3c(ccc2c1)N1Cc2c(ccc4cc(C(=O)N/N=C/c5ncccc5OC)ccc24)N(C3)C1 | inactive |

system: not listed separately; experiment: Cytostatic activity against human CEM-DNR cells after 72 hrs by MTT assay; type: functional, cell-based; conditions: not given; summary of the method: as §1

| SMILES | IC50 [µM] |
| --- | --- |
| COc1cccnc1/C=N/NC(=O)c1ccc2c3c(ccc2c1)N1Cc2c(ccc4cc(C(=O)N/N=C/c5ncccc5OC)ccc24)N(C3)C1 | 6.71 |

system: Nucleic Acid; experiment: Binding affinity to DNA (unknown origin) assessed as DNA intercalation by UV-visible spectrophotometry in presence of Co2+; type: nucleic-acid assay; conditions: not given

| SMILES | Activity |
| --- | --- |
| COc1cccnc1/C=N/NC(=O)c1ccc2c3c(ccc2c1)N1Cc2c(ccc4cc(C(=O)N/N=C/c5ncccc5OC)ccc24)N(C3)C1 | Active |

system: CCRF-CEM; experiment: Cytostatic activity against human CCRF-CEM cells after 72 hrs by MTT assay; type: functional, cell-based; conditions: not given; summary of the method: as §1

| SMILES | IC50 [µM] |
| --- | --- |
| COc1cccnc1/C=N/NC(=O)c1ccc2c3c(ccc2c1)N1Cc2c(ccc4cc(C(=O)N/N=C/c5ncccc5OC)ccc24)N(C3)C1 | 36.6 |

system: not listed separately; experiment: Metal chelating activity of the compound assessed as formation of Fe2+ complex by UV-vis spectrometry; type: physicochemical; conditions: not given

| SMILES | Activity |
| --- | --- |
| COc1cccnc1/C=N/NC(=O)c1ccc2c3c(ccc2c1)N1Cc2c(ccc4cc(C(=O)N/N=C/c5ncccc5OC)ccc24)N(C3)C1 | Not Active |

system: not listed separately; experiment: Metal chelating activity of the compound assessed as formation of Co2+ complex by UV-vis spectrometry; type: physicochemical; conditions: not given

| SMILES | Activity |
| --- | --- |
| COc1cccnc1/C=N/NC(=O)c1ccc2c3c(ccc2c1)N1Cc2c(ccc4cc(C(=O)N/N=C/c5ncccc5OC)ccc24)N(C3)C1 | Active |

system: A549; experiment: Selectivity index, ratio of IC50 for human BJ cells to IC50 for human A549 cells; type: functional; conditions: not given

| SMILES | Ratio IC50 |
| --- | --- |
| COc1cccnc1/C=N/NC(=O)c1ccc2c3c(ccc2c1)N1Cc2c(ccc4cc(C(=O)N/N=C/c5ncccc5OC)ccc24)N(C3)C1 | 1 |

system: BJ; experiment: Cytostatic activity against human BJ cells after 72 hrs by MTT assay; type: ADME, cell-based; conditions: not given; summary of the method: as §1

| SMILES | IC50 [µM] |
| --- | --- |
| COc1cccnc1/C=N/NC(=O)c1ccc2c3c(ccc2c1)N1Cc2c(ccc4cc(C(=O)N/N=C/c5ncccc5OC)ccc24)N(C3)C1 | > 100 |

system: MRC5; experiment: Selectivity index, ratio of IC50 for human MRC5 cells to IC50 for human K562-TAX cells; type: functional; conditions: not given

| SMILES | Ratio IC50 |
| --- | --- |
| COc1cccnc1/C=N/NC(=O)c1ccc2c3c(ccc2c1)N1Cc2c(ccc4cc(C(=O)N/N=C/c5ncccc5OC)ccc24)N(C3)C1 | 34.1 |
